This is a sample that favours compounds with a hit; in the whole collection about 3.4% have one here.
Runt-SMMHC FRET: blocks binding of human RUNX1 Runt domain to CBFb-SMMHC; 220,000 tested, 0.74% active; inhibition, % at 20 µM; Q01196+Q13951; Cerulean-Runt/Venus-CBFb-SMMHC FRET ratio 530/480, 1 h; AID 1434;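 active means mean inhibition across duplicate retests at 20 µM reaching about 50%, limit read from the data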;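 further: inhibitors lower the FRET ratio by blocking Runt binding to CBFb-SMMHC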
Target sequence (Q01196 whole entry, looked up, the tested form may be a part): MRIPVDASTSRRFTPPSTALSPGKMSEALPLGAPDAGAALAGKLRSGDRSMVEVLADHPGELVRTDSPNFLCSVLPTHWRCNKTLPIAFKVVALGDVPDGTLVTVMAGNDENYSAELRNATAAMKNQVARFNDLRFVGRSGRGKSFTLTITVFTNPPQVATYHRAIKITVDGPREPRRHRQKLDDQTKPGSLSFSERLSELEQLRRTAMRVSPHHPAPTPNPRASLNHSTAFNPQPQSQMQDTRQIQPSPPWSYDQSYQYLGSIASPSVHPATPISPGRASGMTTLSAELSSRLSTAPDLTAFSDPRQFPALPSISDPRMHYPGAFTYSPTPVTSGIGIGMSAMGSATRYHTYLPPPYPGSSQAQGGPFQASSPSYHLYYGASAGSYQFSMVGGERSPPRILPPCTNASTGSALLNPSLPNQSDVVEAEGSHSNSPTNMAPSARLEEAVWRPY
Target sequence (Q13951 whole entry, looked up, the tested form may be a part): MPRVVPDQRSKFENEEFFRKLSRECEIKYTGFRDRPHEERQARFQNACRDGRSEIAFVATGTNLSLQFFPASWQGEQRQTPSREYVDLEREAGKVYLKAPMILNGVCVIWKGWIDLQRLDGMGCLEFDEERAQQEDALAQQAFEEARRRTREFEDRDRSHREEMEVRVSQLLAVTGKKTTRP
Runt-CBFb FRET: blocks binding of human RUNX1 Runt domain to CBFb; Q01196+Q13951; Cerulean-Runt/Venus-CBFb FRET ratio 530/480, 1 h; inhibition, % at 20 µM; 220,000 tested, 0.46% active;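 active means inhibition over about 50% at 20 µM in the single-dose screen, limit read from the data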
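Assay system: Cerulean-Runt domain fusion protein, energy donor; Signal: fluorescence energy transfer, 422 nm excitation, 530/480 nm emission; Timing: 1 h compound exposure, room temperature; Control set: unlabeled CBFb; Medium: Tris buffer pH 7.5 with salts and BSA; Compound: single test concentration of 20 µM, 1% DMSO final; Probe or stimulus: Venus-CBFb 100 nM.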
RanGTP-Impb inh: inhibitors of RanGTP-importin-beta interaction, primary screen, biochemical, FRET, CFP-Ran, YFP-importin-beta, homogeneous; cell-free CFP-Ran/YFP-importin-beta FRET ratio; inhibition, % (test concentration not listed); 300,000 tested, 1.1% active; AID 2216;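 active means more than half of the replicate wells show a fall in the fluorescence ratio signal beyond about 16%, limit read from the data, passing the limit was not always enough; inconclusive means exactly half of the replicate wells pass the set limit; inactive means fewer than half of replicates pass the limit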
Efa HMGR inh: E. faecalis class II HMG-CoA reductase inhibition | inhibition, % at 10 µM | purified E. faecalis HMGR, NADPH absorbance 340 nm kinetic | 190,000 tested, 0.41% active;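 active means inhibition above a set limit, the median over all tested compounds plus 3 SD, cut at about 9.5% in these data; inconclusive means no clear call, values can overlap the other calls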;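 further: enzyme runs in reverse so mevalonate oxidation gives rising NADPH absorbance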
Wee1 degr inh: inhibitors of human Wee1 degradation; HeLa Luc-Wee1K328M stability, luciferase luminescence; 100% = proteasome inhibitor MG132 effect; AID 1321; 220,000 tested, 1.2% active; reporter increase, % at 5 µM;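 active means activation above the mean of all tested compounds plus 3 SD, set per screening run, cut at about 8.8% in these data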;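 further: cells exposed to compound for 20 h before luminescence read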
PHOSPHO1 block: inhibitors of human PHOSPHO1 phosphatase | recombinant PHOSPHO1, absorbance phosphatase assay | Q8TCT1 | inhibition, % at 13.3 µM | 290,000 tested, 1.1% active; in the data active means inhibition above about 60%
Of the large screens only hits and unclear results are named; the others gave an inactive call; ! = repeats disagree.

CCOC(=O)CC(NC(=O)c1cccs1)c1ccc(C)cc1 (stereo unspecified)	none (no result: Runt-SMMHC FRET, Runt-CBFb FRET, Efa HMGR inh, Wee1 degr inh)
CCc1ccc(NC(=O)Nc2cccs2)cc1	PHOSPHO1 block 74
CCCCNC(=O)Cn1cnc([N+](=O)[O-])n1	none
CCOc1cc2[nH]c(=S)n(C3CC3)c(=O)c2cc1OCC	none
Cc1cc(C)n(/N=C/c2cccs2)c(=O)c1C#N	RanGTP-Impb inh inconclusive, Wee1 degr inh 11
CCOc1ccc(-n2c(=O)c3sccc3n(CC(=O)NC3CCCCC3)c2=O)cc1	none (no result: Runt-SMMHC FRET, Runt-CBFb FRET, Efa HMGR inh, Wee1 degr inh)
Cn1c2ccccc2c(=O)c2ccc(C#CC3(N)CCCCC3)cc21	RanGTP-Impb inh 163 (no result: Runt-SMMHC FRET, Runt-CBFb FRET, Efa HMGR inh, Wee1 degr inh)
CCN(CC)CCn1c(=S)[nH]c2cc(Cl)ccc2c1=O	PHOSPHO1 block 94
CCOC(=O)c1cc2c(=O)n3cccc(C)c3nc2n(CCCOC)c1=NC(=O)c1cccnc1	Runt-CBFb FRET 110, RanGTP-Impb inh 129
COCCNC(=O)Cn1cnc([N+](=O)[O-])n1	Wee1 degr inh 9.6
Cc1nnc(SCC(=O)NCc2ccc3c(c2)OCO3)s1	Wee1 degr inh 9.5
CC1(C(=O)CSc2ncn[nH]2)CCC(=O)O1 (stereo unspecified)	PHOSPHO1 block 92.8
C#CCOCCOCCOCCNc1nc(N2CCN(C(=O)[C@H]([C@@H](C)CC)n3cc([C@@H](N)CC(C)C)nn3)CC2)nc(N2CCN(C(=O)[C@H](CCCCN)n3cc([C@@H](N)CO)nn3)CC2)n1	Wee1 degr inh 9.2
Cc1cccc(S(=O)(=O)Nc2ccc(-c3cn4ccccc4n3)cc2)c1	Efa HMGR inh 14.1
Cn1nccc1C(=O)NC(=S)Nc1sc2c(c1C#N)CCCCC2	PHOSPHO1 block 68
O=C1COc2cccnc2N1	Wee1 degr inh 9.4!
Cc1ccc(C(C(=O)NCCc2ccccc2)N(C(=O)c2csnn2)C2CC2)cc1 (stereo unspecified)	none (no result: Runt-SMMHC FRET, Runt-CBFb FRET, Efa HMGR inh, Wee1 degr inh)
Cc1cccc(C(=O)O/N=C2/CC3CCC2(C)C3(C)C)c1 (stereo unspecified)	Efa HMGR inh 11
COC(CNS(=O)(=O)c1ccc(S(=O)(=O)N2CCCC2)cc1)OC	none
O=C(Nc1cc(=O)[nH]c2ncnn12)c1ccccc1F	Wee1 degr inh 9.4 (no result: Efa HMGR inh)
Cc1cccc(-n2c(=O)c(C#N)cc3c(=O)n4ccccc4nc32)c1	Runt-SMMHC FRET 59, RanGTP-Impb inh 128
CCCn1c(SCC(=O)NCc2ccc(C)cc2)n[nH]c1=O	none
CC1(c2ccc3noc(-c4cccc(F)c4)c3c2)OCCO1	none
CCOC(=O)c1sc(NC(=O)CSc2nc(C)cc(-c3ccccc3)n2)c(C#N)c1C	PHOSPHO1 block 88
Cc1ccc(C)c(-n2c(=O)c(C#N)cc3c(=O)n4ccccc4nc32)c1	Runt-SMMHC FRET 90, RanGTP-Impb inh 108
CC(=Nc1ccc(C)cc1C)c1sc2ccccc2c1O	RanGTP-Impb inh 42
Fc1ccc(C2=Nn3c(Cc4ccccc4F)nnc3SC2)cc1	RanGTP-Impb inh inconclusive, PHOSPHO1 block 62.2
CCn1ccnc1[C@@H]1C[C@H]2CN(Cc3cccc(Cl)c3)C(=O)[C@]23CCCN13	none
Cc1cccn2c(=O)c3cc(C#N)c(=O)n(-c4c(C)n(C)n(-c5ccccc5)c4=O)c3nc12	none
Cn1cccc1C(=O)NCC(c1ccco1)N1CCCCC1 (stereo unspecified)	none (no result: Runt-SMMHC FRET, Runt-CBFb FRET, Efa HMGR inh, Wee1 degr inh, PHOSPHO1 block)
Cc1ccc2cc(C(c3nnnn3C(C)(C)C)N3CCCCCC3)c(=O)[nH]c2c1 (stereo unspecified)	PHOSPHO1 block 102
Cc1cc(C)c2c(=O)[nH]c(SCC(=O)Nc3ccc(N(C)C)cc3)nc2n1	none
Cc1cc(C)c(C)c(S(=O)(=O)N2CCN(c3ncnc4sc(C)c(C)c34)CC2)c1C	none (no result: Runt-SMMHC FRET, Runt-CBFb FRET, Efa HMGR inh, Wee1 degr inh)
COC(=O)C1=C(C)N=C2SC(C#N)=C(N)N2C1c1ccc(OC)cc1 (stereo unspecified)	RanGTP-Impb inh 21
CCOC(=O)N1CCC(NC(=O)c2sc3nc4n(c(=O)c3c2C)CCCC4)CC1	RanGTP-Impb inh inconclusive
O=C1COc2ccccc2CN1	none (no result: Runt-CBFb FRET, Efa HMGR inh)
COc1ccc2c(c1)c1nc3ccccc3nc1n2CCn1c(=O)oc2ccccc21	none
S=C(Nc1ccccc1)N1CCN(C/C=C/c2ccccc2)CC1	Wee1 degr inh 10
COc1ccc(NC2=C(C(C)=O)C(c3ccccc3)C(C(C)=O)C(C)(O)C2)cc1 (stereo unspecified)	none (no result: Efa HMGR inh)
CCOC(=O)CC(NC(=O)Cn1nnc(-c2ccccc2F)n1)c1ccccc1Cl (stereo unspecified)	none
CCOC(=O)c1oc2ccccc2c1COC(=O)CNC(=O)c1cccc(C)c1	none (no result: Runt-SMMHC FRET, Runt-CBFb FRET, Efa HMGR inh, Wee1 degr inh)
C/C(O)=c1/c(=O)nc2cccc3c2=c1c1ccccc1c3=O	none (no result: Runt-SMMHC FRET, Runt-CBFb FRET, Efa HMGR inh, Wee1 degr inh)
O=C(Nc1cc(Cl)ccc1Cl)c1ccc(OC(=O)c2ccco2)cc1	none
CCCCn1c(=NC(=O)c2cccnc2)c(C#N)cc2c(=O)n3cccc(C)c3nc21	Runt-SMMHC FRET 58, Runt-CBFb FRET 124, RanGTP-Impb inh 107, PHOSPHO1 block 78
Cc1c(C(=O)NCC2COc3ccccc3O2)oc2ccc(S(=O)(=O)N3CC(C)CC(C)C3)cc12 (stereo unspecified)	none
CC(=O)Nc1ncc(Cc2cccc(Cl)c2)s1	PHOSPHO1 block 60
Nc1ccccc1-c1nc2ccccc2s1	Runt-SMMHC FRET 55
OCCN1CCN(C(c2cccs2)c2ccc3cccnc3c2O)CC1 (stereo unspecified)	PHOSPHO1 block 105 (no result: RanGTP-Impb inh)
CNC(=O)c1cc(OCC(F)(F)F)ccc1OCC(F)(F)F	PHOSPHO1 block 61
COc1ccc(-c2ccc3c(N)c(C(=O)c4ccc(OC)c(OC)c4)sc3n2)cc1	PHOSPHO1 block 63
